Screening results as filed in PubChem BioAssay.
WT yeast gro inh: growth inhibition of WT yeast, mitochondrial fusion screen; inhibition, % at 10 µM; mitochondrial fusion phenotypic screen, WT strain; 190,000 tested, 2.1% active; in the data active = inhibition above about 58%; tested in S. cerevisiae
ABCB1 inh: human ABCB1 inhibition, ABCG2 as counter-screen. AID 1326. CCRF-Adr cells, JC-1 efflux, flow cytometry. P08183. 190,000 tested, 0.067% active. inhibition, % at 6.6 µM; in the data active = inhibition above about 40%;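 note: higher value means more JC-1 retained so stronger ABCB1 efflux block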
Target sequence (P08183 whole entry, looked up): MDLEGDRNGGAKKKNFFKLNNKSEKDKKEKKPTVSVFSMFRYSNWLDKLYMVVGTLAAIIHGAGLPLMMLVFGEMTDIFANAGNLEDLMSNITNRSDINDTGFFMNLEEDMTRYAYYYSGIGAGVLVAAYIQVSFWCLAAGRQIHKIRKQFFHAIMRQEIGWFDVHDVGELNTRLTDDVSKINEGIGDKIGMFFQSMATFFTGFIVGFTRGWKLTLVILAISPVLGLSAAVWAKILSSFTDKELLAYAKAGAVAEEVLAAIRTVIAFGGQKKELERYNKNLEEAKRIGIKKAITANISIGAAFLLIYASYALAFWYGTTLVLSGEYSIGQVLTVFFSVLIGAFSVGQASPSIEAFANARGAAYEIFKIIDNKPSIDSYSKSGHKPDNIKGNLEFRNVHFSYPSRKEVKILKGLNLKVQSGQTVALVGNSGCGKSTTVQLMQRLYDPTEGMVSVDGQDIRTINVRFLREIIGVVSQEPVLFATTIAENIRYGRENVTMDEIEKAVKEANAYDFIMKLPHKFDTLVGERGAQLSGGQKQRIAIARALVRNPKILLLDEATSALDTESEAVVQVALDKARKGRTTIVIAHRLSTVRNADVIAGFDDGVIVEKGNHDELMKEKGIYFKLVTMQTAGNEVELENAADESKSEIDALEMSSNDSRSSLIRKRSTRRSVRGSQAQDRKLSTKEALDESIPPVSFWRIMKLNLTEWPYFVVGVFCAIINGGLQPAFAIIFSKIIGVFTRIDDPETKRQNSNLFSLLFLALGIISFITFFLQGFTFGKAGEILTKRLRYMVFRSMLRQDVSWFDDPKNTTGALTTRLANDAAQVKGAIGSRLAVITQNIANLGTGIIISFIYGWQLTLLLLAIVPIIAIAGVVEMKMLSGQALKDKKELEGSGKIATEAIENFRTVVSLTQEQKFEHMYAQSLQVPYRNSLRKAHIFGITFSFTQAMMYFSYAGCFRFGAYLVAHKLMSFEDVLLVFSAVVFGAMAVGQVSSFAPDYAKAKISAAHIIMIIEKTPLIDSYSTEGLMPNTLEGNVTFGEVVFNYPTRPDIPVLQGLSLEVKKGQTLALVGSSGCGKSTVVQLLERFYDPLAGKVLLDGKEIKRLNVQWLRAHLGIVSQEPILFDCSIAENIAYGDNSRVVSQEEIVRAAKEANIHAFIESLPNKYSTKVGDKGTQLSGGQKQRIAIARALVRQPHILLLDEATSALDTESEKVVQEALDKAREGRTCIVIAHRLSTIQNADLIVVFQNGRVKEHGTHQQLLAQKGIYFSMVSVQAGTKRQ
Lmaj promast: inhibitors of Leishmania major promastigote growth. Leishmania major promastigotes, resazurin fluorescence viability. inhibition, % at 10 µM. 200,000 tested, 9% active; in the data active = inhibition above about 50%;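 note: promastigotes grown with compound for 44 hours at 28 °C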
ABCG2 block: human ABCG2 inhibition, ABCB1 as counter-screen; Q9UNQ0; IgMXP3 cells, JC-1 efflux, flow cytometry; inhibition, % at 6.6 µM; 190,000 tested, 0.1% active; AID 1325;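 active = inhibition above 80%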
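material = IgMXP3 (ABCG2) plus far-red-tagged CCRF-Adr (ABCB1) cells | amount = 3 million cells/mL, equal mix of both lines | also added = JC-1 transporter substrate | dosing = one concentration, 6.6 µM final | schedule = 10 min at 25 °C | measured by = flow cytometric JC-1 green MFI at 530 nm | read-out basis = percent efflux inhibition, scaled nicardipine 100% to DMSO 0%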
RAM network inh: inhibitors of the yeast RAM network; S. cerevisiae dse1pr::URA3 reporter, 5-FOA growth OD615, 2 d; analog-sensitive cbk1-as2 kinase mutant strain; inhibition, % at 50 µM; 190,000 tested, 1.8% active;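 active = inhibition above a set limit, 3 SD over mean compound inhibition, cut at about 8.4% in these data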;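 note: inhibition rescues growth on 5-FOA so higher OD means more RAM inhibition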
Hits are given with their value. Sampled rows, rich in hits. Any-hit rate of the full collection: about 12%.

Results for Cc1nc(NC(=O)c2ccccc2)sc1-c1csc(NCc2ccccc2)n1 ?
WT yeast gro inh: inactive; ABCB1 inh: inactive; Lmaj promast: 86; ABCG2 block: inactive; RAM network inh: inactive

What do the screens show for `CC12CCC(c3nnc(SCc4ccc(Cl)cc4)nc31)C2(C)C` (configuration not stated)?
WT yeast gro inh: inactive; ABCB1 inh: inactive; Lmaj promast: inactive; ABCG2 block: inactive; RAM network inh: inactive

Results for Cn1c(N)c(C(=O)CCl)c(=O)n(Cc2ccccc2)c1=O ?
WT yeast gro inh: inactive; ABCB1 inh: inactive; Lmaj promast: 62; ABCG2 block: inactive; RAM network inh: inactive

Results for COc1ccc(Cl)cc1NC(=O)COC(=O)c1cc(NS(=O)(=O)c2cccs2)ccc1O ?
WT yeast gro inh: inactive; ABCB1 inh: inactive; Lmaj promast: inactive; ABCG2 block: inactive; RAM network inh: 11.2

What do the screens show for `N#Cc1c(Cl)nsc1NC(=O)c1ccccc1`?
WT yeast gro inh: inactive; ABCB1 inh: inactive; Lmaj promast: inactive; ABCG2 block: inactive; RAM network inh: inactive

How did O=C(NCCCn1ccnc1)c1cc2c(s1)CCCCC2 do in these assays?
WT yeast gro inh: inactive; ABCB1 inh: inactive; Lmaj promast: 60; ABCG2 block: inactive; RAM network inh: inactive

What do the screens show for `COc1ccc(Nc2nc(Cl)c(C=O)s2)cc1`?
WT yeast gro inh: inactive; ABCB1 inh: inactive; Lmaj promast: inactive; ABCG2 block: inactive; RAM network inh: inactive

Results for Cc1nc2sccn2c(=O)c1CCN1CCC(=C(c2ccc(F)cc2)c2ccc(F)cc2)CC1 ?
WT yeast gro inh: 79; ABCB1 inh: inactive; Lmaj promast: inactive; ABCG2 block: inactive; RAM network inh: inactive

How did COc1ccc(CN2C3CCCC2CC(NC(=O)Nc2ccccc2)C3)cc1 (configuration not stated) do in these assays?
WT yeast gro inh: inactive; ABCB1 inh: inactive; Lmaj promast: 93.7; ABCG2 block: inactive; RAM network inh: inactive

What do the screens show for `Cc1ccc2c(c1)C(c1ccc([N+](=O)[O-])cc1)=NNC(c1ccc(Br)cc1)=N2`?
WT yeast gro inh: inactive; ABCB1 inh: inactive; Lmaj promast: 53; ABCG2 block: inactive; RAM network inh: inactive

How did Nc1c(C(=O)NCCc2ccc(Cl)cc2)sc2ccc(S(=O)(=O)N3CCCCC3)cc12 do in these assays?
WT yeast gro inh: inactive; ABCB1 inh: inactive; Lmaj promast: 83; ABCG2 block: inactive; RAM network inh: inactive

Results for COc1cc(/C=C(\C#N)C(=O)NC2CCCCC2C)ccc1OS(=O)(=O)c1ccc(C)cc1 (configuration not stated) ?
WT yeast gro inh: inactive; ABCB1 inh: inactive; Lmaj promast: 100.1; ABCG2 block: inactive; RAM network inh: inactive

Results for Cn1cccc1CNC(=S)Nc1ccccc1F ?
WT yeast gro inh: inactive; ABCB1 inh: inactive; Lmaj promast: inactive; ABCG2 block: inactive; RAM network inh: inactive

What do the screens show for `FC(F)(F)c1cccc(Cn2nnnc2-c2cccc(C(F)(F)F)c2)c1`?
WT yeast gro inh: inactive; ABCB1 inh: inactive; Lmaj promast: inactive; ABCG2 block: inactive; RAM network inh: inactive

What do the screens show for `O=C(O)CCc1nn2c3ccccc3nc2n(Cc2ccccc2)c1=O`?
WT yeast gro inh: inactive; ABCB1 inh: inactive; Lmaj promast: inactive; ABCG2 block: inactive; RAM network inh: inactive

What do the screens show for `Cc1ccc(COc2ccsc2-c2n[nH]c(=S)n2C)cc1`?
WT yeast gro inh: inactive; ABCB1 inh: inactive; Lmaj promast: inactive; ABCG2 block: inactive; RAM network inh: inactive

How did CCNC(=O)CC1C(=O)N(CC)C(=S)N1NC(=O)c1cccnc1 (configuration not stated) do in these assays?
WT yeast gro inh: inactive; ABCB1 inh: inactive; Lmaj promast: inactive; ABCG2 block: inactive; RAM network inh: inactive

How did Cc1cccc(OCCCC(=O)Nc2ccc3c(c2)OCO3)c1 do in these assays?
WT yeast gro inh: 74; ABCB1 inh: inactive; Lmaj promast: inactive; ABCG2 block: inactive; RAM network inh: inactive

What do the screens show for `CCCCN(C)CCCNC(=O)c1ccc(N2CCCC2=O)cc1`?
WT yeast gro inh: inactive; ABCB1 inh: inactive; Lmaj promast: 51; ABCG2 block: inactive; RAM network inh: inactive

What do the screens show for `CCOC(=O)CSc1nnc(-c2cc(OC)c(OC)c(OC)c2)o1`?
WT yeast gro inh: inactive; ABCB1 inh: inactive; Lmaj promast: inactive; ABCG2 block: inactive; RAM network inh: inactive

How did CCOC(=O)CSC1=C(C#N)C(c2ccc(OC)cc2)C2=C(CC(C)(C)CC2=O)N1 (configuration not stated) do in these assays?
WT yeast gro inh: inactive; ABCB1 inh: inactive; Lmaj promast: inactive; ABCG2 block: inactive; RAM network inh: inactive

Results for CC(=O)Nc1ccc(N=Nc2c(C)[nH]n(C(N)=S)c2=O)cc1 ?
WT yeast gro inh: inactive; ABCB1 inh: inactive; Lmaj promast: inactive; ABCG2 block: inactive; RAM network inh: inactive

What do the screens show for `O=C(c1cc(-c2ccncc2)nc2ccccc12)N1CCN(S(=O)(=O)/C=C/c2ccccc2)CC1`?
WT yeast gro inh: inactive; ABCB1 inh: inactive; Lmaj promast: 97.5; ABCG2 block: inactive; RAM network inh: inactive

Results for Cc1ccc(/C=C(/C#N)C(=O)NC(C)c2ccccc2)o1 (configuration not stated) ?
WT yeast gro inh: inactive; ABCB1 inh: inactive; Lmaj promast: inactive; ABCG2 block: inactive; RAM network inh: inactive

How did C=CCN1C(=O)CSC1=Nc1cccc(O)c1 do in these assays?
WT yeast gro inh: inactive; ABCB1 inh: inactive; Lmaj promast: inactive; ABCG2 block: inactive; RAM network inh: inactive

What do the screens show for `CCOC(=O)Cn1c(S(=O)(=O)Cc2ccc(F)cc2)nc(-c2ccccc2)c1-c1ccccc1`?
ABCB1 inh: inactive; Lmaj promast: inactive; ABCG2 block: inactive; RAM network inh: inactive

What do the screens show for `CCOC(=O)N1CCN(S(=O)(=O)c2ccc(C)cc2)C1c1ccc(OC)cc1` (configuration not stated)?
WT yeast gro inh: 84.8; ABCB1 inh: inactive; Lmaj promast: inactive; ABCG2 block: inactive; RAM network inh: inactive

How did COc1cc2ncnc(NCc3ccccc3Cl)c2cc1OC do in these assays?
WT yeast gro inh: inactive; ABCB1 inh: inactive; Lmaj promast: inactive; ABCG2 block: inactive; RAM network inh: inactive

What do the screens show for `COC(=O)C1=C(C)N(CCCC(=O)O)C(=O)NC1c1cccs1` (configuration not stated)?
WT yeast gro inh: inactive; ABCB1 inh: 45; Lmaj promast: inactive; ABCG2 block: inactive; RAM network inh: inactive

How did COc1ccc2[nH]c(=O)c(CN(Cc3cccs3)S(=O)(=O)c3c(C)ccc4nsnc34)cc2c1 do in these assays?
WT yeast gro inh: inactive; ABCB1 inh: inactive; Lmaj promast: 98.2; ABCG2 block: inactive; RAM network inh: inactive

What do the screens show for `Cc1ccc(NC(=S)NNS(=O)(=O)c2ccc3ccccc3c2)cc1Cl`?
WT yeast gro inh: inactive; ABCB1 inh: inactive; Lmaj promast: inactive; ABCG2 block: inactive; RAM network inh: inactive

How did O=S(=O)(Nc1nc2ccccc2nc1N1CCN(c2ccccc2F)CC1)c1ccc(Cl)cc1 do in these assays?
WT yeast gro inh: inactive; ABCB1 inh: inactive; Lmaj promast: inactive; ABCG2 block: inactive; RAM network inh: inactive

Results for Cn1c(=O)c2c(ncn2CC(=O)OCC(=O)Nc2cc(Cl)ccc2Cl)n(C)c1=O ?
WT yeast gro inh: inactive; ABCB1 inh: inactive; Lmaj promast: inactive; ABCG2 block: inactive; RAM network inh: inactive
